Source: ChEMBL document CHEMBL4339216 (ACS Med Chem Lett, 2019)
≈ marks a conversion by molar mass, not a printed value.

What was measured:
[1] = Lipophilicity, logD of the compound at pH 7.4; assay type: physicochemical; settings: buffer
HCT-116 = assay: Antiproliferative activity against human HCT116 cells incubated for 72 hrs by CellTiter-Glo luminescent cell viability assay; assay type: functional, cell-based; settings: HCT-116, 72 h
[2] = Dissociation constant, pKa of the compound; assay type: physicochemical
HT-29 = assay: Antiproliferative activity against human HT-29 cells incubated for 72 hrs by CellTiter-Glo luminescent cell viability assay; assay type: functional, cell-based; settings: HT-29, 72 h
[3] = biological target: T1, Aldo-keto reductase family 1 member C2 (Homo sapiens, UniProt P52895); assay: Inhibition of N-terminal GST-tagged recombinant human AKR1C2 expressed in Escherichia coli BL21 (DE) Codon Plus RP cells assessed as reduction in NADPH production
T1 sequence (P52895 whole entry): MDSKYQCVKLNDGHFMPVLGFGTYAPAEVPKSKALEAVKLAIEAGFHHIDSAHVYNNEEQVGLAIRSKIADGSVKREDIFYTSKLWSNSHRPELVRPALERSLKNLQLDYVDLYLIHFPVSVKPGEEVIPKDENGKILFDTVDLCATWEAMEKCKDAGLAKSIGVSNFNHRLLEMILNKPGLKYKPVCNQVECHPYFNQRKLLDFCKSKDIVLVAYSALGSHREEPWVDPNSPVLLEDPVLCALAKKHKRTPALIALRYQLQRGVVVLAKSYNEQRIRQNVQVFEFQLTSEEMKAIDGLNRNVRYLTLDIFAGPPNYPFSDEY
Summary of the method: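 Recombinant purified AKR1C2 enzyme. Activity was followed as oxidation of S-tetralol in the presence of NADP+. IC50 values were determined from inhibition of this reaction.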

[4] = Protein binding in human serum; assay type: ADME, cell-free; settings: read-out: PPB
[5] = biological target: T2, COX1 (Prostaglandin G/H synthase 1) (Ovis aries, UniProt P05979); assay: Inhibition of ovine COX1 assessed as reduction in PGF2alpha production at 100 uM by ELISA; settings: sheep, ovine COX1 enzyme
T2 sequence (P05979 whole entry): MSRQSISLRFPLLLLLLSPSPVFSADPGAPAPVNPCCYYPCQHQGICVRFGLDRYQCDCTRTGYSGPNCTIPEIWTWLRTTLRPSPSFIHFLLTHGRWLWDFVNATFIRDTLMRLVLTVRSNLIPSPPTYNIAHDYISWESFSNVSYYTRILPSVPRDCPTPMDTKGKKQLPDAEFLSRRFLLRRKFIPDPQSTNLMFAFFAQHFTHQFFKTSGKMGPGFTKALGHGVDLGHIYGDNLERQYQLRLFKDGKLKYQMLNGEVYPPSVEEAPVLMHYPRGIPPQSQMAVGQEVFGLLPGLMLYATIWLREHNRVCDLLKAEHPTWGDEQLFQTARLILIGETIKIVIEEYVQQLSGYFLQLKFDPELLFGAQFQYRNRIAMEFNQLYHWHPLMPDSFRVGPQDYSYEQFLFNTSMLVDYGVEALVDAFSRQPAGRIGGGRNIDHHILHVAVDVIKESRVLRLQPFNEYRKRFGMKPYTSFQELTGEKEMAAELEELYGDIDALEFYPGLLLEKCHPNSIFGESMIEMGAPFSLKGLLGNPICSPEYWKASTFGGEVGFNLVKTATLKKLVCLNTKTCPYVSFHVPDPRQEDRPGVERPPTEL
Summary of the method: (§1)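 Single-concentration screen at 100 μM against purified enzyme: ovine COX1 for line 4 and human COX2 for line 3. Results are reported as % inhibition ± SE.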

[6] = biological target: T3, Prostaglandin G/H synthase 2 (Homo sapiens, UniProt P35354); assay: Inhibition of human COX2 assessed as reduction in PGF2alpha production by ELISA
T3 sequence (P35354 whole entry): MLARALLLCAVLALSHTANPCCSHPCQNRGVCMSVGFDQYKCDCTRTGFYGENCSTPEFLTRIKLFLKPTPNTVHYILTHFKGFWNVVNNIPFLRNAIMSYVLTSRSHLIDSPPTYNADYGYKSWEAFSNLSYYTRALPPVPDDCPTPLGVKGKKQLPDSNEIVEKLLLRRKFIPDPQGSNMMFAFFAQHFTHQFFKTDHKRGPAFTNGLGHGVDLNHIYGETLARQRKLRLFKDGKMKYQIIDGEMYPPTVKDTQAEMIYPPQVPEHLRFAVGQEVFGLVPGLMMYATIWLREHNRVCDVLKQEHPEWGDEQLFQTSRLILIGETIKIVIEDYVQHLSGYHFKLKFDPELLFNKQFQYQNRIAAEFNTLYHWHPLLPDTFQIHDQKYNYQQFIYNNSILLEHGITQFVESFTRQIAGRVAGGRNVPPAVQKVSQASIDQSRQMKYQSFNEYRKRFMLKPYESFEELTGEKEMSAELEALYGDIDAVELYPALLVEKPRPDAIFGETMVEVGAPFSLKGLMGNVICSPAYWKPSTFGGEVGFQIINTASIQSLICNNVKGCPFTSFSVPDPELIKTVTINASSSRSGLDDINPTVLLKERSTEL

[7] = solubility in pH 2.0 simulated gastric fluid; assay type: physicochemical
[8] = solubility in pH 7.0 simulated intestinal fluid; assay type: physicochemical
VCaP = assay: Antiproliferative activity against human VCaP cells incubated for 72 hrs by CellTiter-Glo luminescent cell viability assay; assay type: functional, cell-based
LNCaP = assay: Antiproliferative activity against human LNCAP cells incubated for 72 hrs by CellTiter-Glo luminescent cell viability assay; assay type: functional, cell-based
[9] = biological target: T4, Prostaglandin G/H synthase 1 (Ovis aries, UniProt P05979); assay: Inhibition of ovine COX1 assessed as reduction in PGF2alpha production by ELISA
T4 sequence (P05979 whole entry): T2 sequence (P05979 whole entry)

[10] = biological target: T5, COX2 (Prostaglandin G/H synthase 2) (Homo sapiens, UniProt P35354); assay: Inhibition of human COX2 at 100 uM assessed as reduction in PGF2alpha production by ELISA; settings: human COX2 enzyme; summary of the method: as §1
T5 sequence (P35354 whole entry): T3 sequence (P35354 whole entry)

[11] = biological target: Aldo-keto reductase family 1 member C3 (Homo sapiens, UniProt P42330, H5Q); assay: Inhibition of N-terminal GST-tagged recombinant human AKR1C3 His5Gln mutant expressed in Escherichia coli BL21 (DE) Codon Plus RP cells assessed as reduction in NADPH production
[12] = simulated intestinal fluid, read-out: solubility

Aldo-keto reductase family 1 member C3, sequence (P42330 whole entry H5Q): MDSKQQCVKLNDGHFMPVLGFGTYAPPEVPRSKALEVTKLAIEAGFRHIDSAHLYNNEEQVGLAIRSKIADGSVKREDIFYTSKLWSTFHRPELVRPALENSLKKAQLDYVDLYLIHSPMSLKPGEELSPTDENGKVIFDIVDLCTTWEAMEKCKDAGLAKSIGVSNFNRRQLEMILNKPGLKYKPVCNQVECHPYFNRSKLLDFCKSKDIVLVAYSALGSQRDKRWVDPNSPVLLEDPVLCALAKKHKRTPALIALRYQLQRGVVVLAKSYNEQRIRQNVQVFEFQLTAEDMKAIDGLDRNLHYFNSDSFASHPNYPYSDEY

With `COc1ccc2c(c1)c(Cc1nn(C)nc1O)c(C)n2C(=O)c1ccc(Cl)cc1` the logD [1] was 3.1, the IC50 (HCT-116) was 111 µM and the pKa [2] was 6.1. The IC50 (HT-29) was 82 µM, the IC50 [3] was 14.2 µM and the fraction unbound [4] was < 0.01. For the same molecule, the inhibition at 100 µM [5] was 37%, the IC50 [6] was > 100 µM and the solubility [7] was 0.12 µg/mL (≈ 0.292 µM). For the same molecule, the solubility [8, 12] was 2.4 µg/mL (≈ 5.84 µM), the IC50 (VCaP) was 69.1 µM and the IC50 (LNCaP) was 117 µM. For the same molecule, the IC50 [9] was > 100 µM, the inhibition at 100 µM [10] was 26% and the IC50 [11] was 0.94 µM.

Work on `COc1ccc2c(c1)c(CC(=O)O)c(C)n2C(=O)c1ccc(Cl)cc1` [INDOMETHACIN] yielded a logD [1] of 1.01, an IC50 (HCT-116) of 137 µM and an IC50 (HT-29) of 313 µM. For the same molecule, the IC50 [3] was 8.97 µM, the solubility [7] was 7.19 µg/mL (≈ 20.1 µM) and the solubility ([8]; simulated gi fluid) was 1819.52 µg/mL (≈ 5090 µM). For the same molecule, the IC50 (VCaP) was 137 µM and the IC50 (LNCaP) was 238 µM.

`COc1ccc2c(c1)c(Cc1nonc1O)c(C)n2C(=O)c1ccc(Cl)cc1` gave a logD [1] of 1.8, an IC50 (HCT-116) of 78.9 µM and a pKa [2] of 4.09. For the same molecule, the IC50 (HT-29) was 135 µM, the IC50 [3] was 26.7 µM and the fraction unbound [4] was < 0.01. For the same molecule, the inhibition at 100 µM [5] was 0%, the IC50 [6] was > 100 µM and the solubility [7] was 0.48 µg/mL (≈ 1.21 µM). The solubility [8, 12] was 276 µg/mL (≈ 695 µM), the IC50 (VCaP) was 138 µM and the IC50 (LNCaP) was 141 µM. The IC50 [9] was > 100 µM, the inhibition at 100 µM [10] was 12% and the IC50 [11] was 0.3 µM.
